The entries come from a sample that favours hits as a whole.
KCC2 mod: modulates chloride dependent transport by human KCC2; Q9H2X9; KCC2 cells, thallium flux FluoZin-2 fluorescence; B-score of Tl+ flux slope (higher = more flux/activation; lower = inhibition) at 10 µM; hit rate 2.2% among 190,000;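 active means thallium flux slope and its plate-corrected score both differing from the plate sample mean at a set confidence after two filtering rounds, in either direction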;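 further: slope of fluorescence scaled to starting intensity during 10 to 20 s after thallium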
pCIP destab: lowers stability of the mouse p/CIP coactivator protein; Q05BA5; F442A p/CIP-EGFP cells, EGFP fluorescence, 16 h; decrease of EGFP signal, % at 10 µM; hit rate 0.01% among 290,000; AID 1984;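 active means EGFP signal decrease of at least 30% at 10 µM or well 3 SD below plate mean, unless failing retest; inactive means the rest, including hits failing retest or dose response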
ABCB6 inh MLPCN: human ABCB6 transporter inhibition; Q9NP58; K562-ABCB6 porphyrin accumulation, flow cytometry, 1 h; stronger effect = lower value; fluorescence ratio to DMSO, % at 10 µM; hit rate 0.19% among 360,000; AID 602162;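 active means fluorescence ratio to DMSO below 75%, the collection mean minus 3 SD; inconclusive means too few cells collected in the well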;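 further: signal is porphyrin accumulated inside mitochondria; 100% equals median channel fluorescence of DMSO control wells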
Dynein transport: dynein cargo transport inhibition; 3617.4 mouse cells, GR-EGFP nuclear translocation imaging; test concentration mostly 20 µM; stimulated with dexamethasone, 1 µM; stronger effect = lower value; z-score, hits read low; hit rate 0.47% among 220,000; AID 1381;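 active means plate z-score of nuclear minus cytoplasmic receptor signal below a set negative limit, without overly bright fluorescence or cell loss, cut at about -3.5 in these data, passing the limit was not always enough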;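 further: z-score of nuclear minus cytoplasmic ring GR-EGFP intensity difference per well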
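Buffer or medium – tet-free medium with charcoal-stripped serum · Signal – automated 10x imaging of fixed Hoechst-stained cells · Also added – dexamethasone agonist, 1.0 µM final, for 30 min · Incubation – induction 48 h, compound 1 h, agonist 30 min · Read-out – GR-EGFP nuclear translocation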
V-ATPase pH: yeast V-ATPase proton transport regulation by pHLuorin; AID 504577; hit rate 0.37% among 350,000; response, % at 10 µM; S. cerevisiae, pHLuorin cytosolic pH fluorescence; in the data active means response mostly above about 7.3%, no sharp cut-off; inactive means mostly below about 5.4%; further: actives read high
KCC2 sec1: KCC2 (human) modulation, secondary assay; hit rate 15% among 3,700; HEK293-KCC2, thallium flux, FluoZin2 fluorescence; stronger effect = higher value; normalised thallium flux (F/F0 slope) at 10 µM; shares compounds with KCC2 mod; AID 1713;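 active means thallium flux slope above the same plate's solvent-only control mean plus 3 SD; inconclusive means the two replicate wells disagree; inactive means no significant difference from solvent-only control wells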
KCC2 bumet counter: bumetanide-insensitive thallium flux in KCC2 cells with ouabain, counter-screen; AID 1714; HEK293-KCC2 + bumetanide/ouabain, thallium flux FluoZin2; stronger effect = higher value; normalized thallium flux at 10 µM; hit rate 49% among 3,700; shares compounds with KCC2 mod;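 active means thallium entry rate above the same plate's blocked-transporter control wells by more than 3 SD; inconclusive means the two repeat wells disagree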;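 further: raw slope of fluorescence over initial fluorescence between 10 and 20 s after thallium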
KCC2 sec2: KCC2 (human) modulation, second secondary assay. shares compounds with KCC2 mod. HEK293-KCC2, thallium flux FluoZin2 fluorescence; actives lie on both sides; F/F0 rise rate, 10–20 s post-thallium. normalized thallium flux at 10 µM. hit rate 23% among 3,700. AID 1715;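 active means thallium flux slope more than 3 SD above or below the plate's solvent-only control mean, mostly below; inconclusive means the two repeat wells disagreed; inactive means no significant shift from solvent-only controls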;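 further: raw slope with 0.1% DMSO as baseline and bumetanide as block control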
HEK counter1: acts in parental HEK cells, KCC2 counter-screen. shares compounds with KCC2 mod. HEK293 parental cells, thallium flux FluoZin2, ouabain; baseline-ratio fluorescence slope, 10–20 s after thallium. thallium flux rate (normalised fluorescence) at 10 µM. hit rate 46% among 3,700;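 active means thallium flux rate significantly above the same plate's solvent-only control wells, beyond their mean plus 3 SD; inconclusive means the two replicate wells gave conflicting results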
KCC2 retest ouab: confirmation of human KCC2 modulators with ouabain; shares compounds with KCC2 mod; HEK293-KCC2, thallium flux FluoZin2 fluorescence; bidirectional: low = inhibitor, high = activator; raw Tl+ flux slope (below DMSO = inhibition, above = activation) at 10 µM; hit rate 48% among 3,700;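 active means thallium flux slope beyond 3 SD from same-plate DMSO control mean in most replicates, usually higher, sometimes lower; inconclusive means repeat tests gave conflicting results; inactive means no significant difference from controls in most replicates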;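 further: slope of initial-normalized fluorescence between seconds 10 and 20 after thallium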
HEK counter2: parental HEK flux effect, counter-screen 2 | shares compounds with KCC2 mod | HEK293 parental, thallium flux FluoZin-2 fluorescence slope | thallium flux slope at 10 µM | hit rate 33% among 3,700;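 active means thallium flux slope above the same plate's solvent-control mean plus 3 SD in both duplicate wells; inconclusive means duplicate wells that disagreed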;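 further: run without ouabain in cells lacking the KCC2 cotransporter; slope of fluorescence scaled to its starting value between 10 and 20 s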
VATPase regulator: modulates yeast V-ATPase proton transport. response, % at 10 µM. hit rate 2% among 980. S. cerevisiae pHLuorin cytosolic pH. shares compounds with V-ATPase pH; in the data active means response above about 24%;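 further: plate controls were vehicle wells for no effect and positive control wells for full effect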
Starred values were filed as active, the others as inactive; ? = inconclusive; . = no result shown.

SMILES | KCC2 mod | pCIP destab | ABCB6 inh MLPCN | Dynein transport | V-ATPase pH | KCC2 sec1 | KCC2 bumet counter | KCC2 sec2 | HEK counter1 | KCC2 retest ouab | HEK counter2 | others
Cc1nn(-c2ccccc2)c(C)c1NC(=O)COC(=O)c1ccc(O)cc1O | . | -6.9 | 93.0 | . | -1.9 | . | . | . | . | . | .
CC(=O)NCCSC(=O)c1ccc(F)cc1 | 0.679 | -8.1 | 93.0 | 0.567 | -2.3 | . | . | . | . | . | . | VATPase regulator=0.2
Cc1ccc(OCCSc2ncnc3sc(C)c(C)c23)cc1C | . | -15.2 | 92.0 | -0.605 | 1.3 | 0.0136* | 0.0416* | 0.0325 | ? | ? | 0.0134*
Cc1ccc(C)c(NC(=S)N/N=C/C(C)c2ccccc2)c1 (stereo not given) | 25.3* | -1.7 | 94.0 | -0.34 | 15.4* | 0.0114 | 0.0244* | 0.033 | ? | ? | 0.00835 | VATPase regulator=2.7
Cc1c(Cl)sn(-c2ccc(Cl)cc2)c1=O | -5.88* | -8.9 | 99.0 | -4.56* | 66.4* | 0.00623 | 0.00477 | 0.0232* | 0.00694 | 0.0116* | ? | VATPase regulator=60.6*
S=c1[nH]nc(Cc2c[nH]c3ccccc23)o1 | -5.52* | -2.1 | 101.0 | 0.257 | 0.8 | 0.00831 | 0.00568 | 0.0229* | 0.0068 | 0.0114* | 0.00943
CC(C)C[C@H]1CNC(=S)N1CC1CCN(CCCC2CCCC2)CC1 | . | . | 96.0 | . | 2.3 | . | . | . | . | . | .
COc1cc(C(=O)NCCOc2cccc3cccnc23)cc(OC)c1OC | -1.25 | -3.5 | 99.0 | 1.31 | 15.3* | . | . | . | . | . | . | VATPase regulator=-0.6
O=[N+]([O-])c1cc([N+](=O)[O-])c(N2CCCCCC2)cc1NCCO | . | -8.8 | 98.0 | 2.82 | 8.3* | . | . | . | . | . | . | VATPase regulator=-0.6
O=C(/C=C/c1ccc(Cl)cc1)N(Cc1cccs1)C1CCS(=O)(=O)C1 (stereo not given) | -1.57 | -4.7 | 99.0 | -0.66 | 3.5 | . | . | . | . | . | .
Cc1cccc([C@@H]2[C@@H]3C(=O)N(Cc4ccccc4)C(=O)[C@@H]3[C@]3(C)C(=O)N(c4ccc(C(F)(F)F)cc4)C(=O)N23)c1 | . | -2.8 | 96.0 | . | 3.4 | . | . | . | . | . | .
Cc1ccc(/C=C2\S/C(=N/S(=O)(=O)c3cccs3)NC2=O)cc1 | 5.66* | -4.3 | 112.0 | -0.299 | 21.5* | 0.00669 | 0.0158* | 0.0299 | 0.014* | ? | 0.0164* | VATPase regulator=0.6
COCCCNC(=O)[C@H](CSCc1ccccc1)N1Cc2ccccc2C1=O | -2.17 | 0.0 | 100.0 | -0.527 | 2.7 | . | . | . | . | . | .
O=C1NC(=O)/C(=C/c2ccccc2OCc2ccccc2)S1 | -5.68* | -12.2 | 97.0 | 0.0914 | 0.0 | 0.00856 | 0.00713 | 0.033 | 0.00644 | 0.0153* | ?
Cc1ccc(/C(C#N)=C\c2ccc(N3CCOCC3)o2)cc1 | . | -2.6 | 133.0 | -2.98 | -2.3 | . | . | . | . | . | .
CCN(CC(=O)Nc1ccc(NC(C)=O)cc1)C(=O)c1cc(C)on1 | . | . | 97.0 | . | 10.3* | . | . | . | . | . | . | VATPase regulator=0.8
O=C1CNC(=O)N1CC(O)Cn1c2ccccc2c2ccccc21 (stereo not given) | -0.0903 | -5.5 | 95.0 | 0.321 | 0.2 | . | . | . | . | . | .
Clc1ccccc1CSC1=NCCCN1 | . | 8.9 | 96.0 | -0.49 | 0.9 | 0.0075 | 0.00472 | 0.0311 | 0.00796 | 0.0195 | 0.0108 | VATPase regulator=1.2
Cc1ccc(NS(=O)(=O)c2ccc(Cl)nc2)c(C)c1 | . | . | 99.0 | . | 0.1 | . | . | . | . | . | .
CCCCn1nnnc1C(c1cc2ccccc2o1)N1CCN(C(=O)OC(C)(C)C)CC1 (stereo not given) | . | . | 98.0 | . | . | . | . | . | . | . | .

Screening data from PubChem BioAssay.
